Bioassay records deposited in PubChem BioAssay by several laboratories.
Sampled rows, rich in hits. Any-hit rate of the full collection: about 2.2%.
Jurkat NFkB inh: lowers PMA/ionomycin-induced NF-kB signal in Jurkat cells | inhibition, % at 4 µM | PMA/ionomycin-induced NF-kB luciferase reporter, luminescence | AID 435003 | hit rate 0.53% among 330,000; in the data active means inhibition above about 50%
miR122 inh: miR-122 inhibition in Huh7 cells. Huh7 miR-122 Renilla luciferase sensor, 48 h; neutral wells = 0, positive control = 100. activation (reporter increase), % at 12.5 µM. hit rate 0.3% among 340,000;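 active means mean replicate activation score at least 90 and every replicate individually at or above 90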;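 further: higher luciferase means less miR-122 activity so hits act as miR-122 inhibitors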
NR2E3 ag-1: activates human photoreceptor nuclear receptor NR2E3 | Q9Y5X4 | GST-NR2E3/biotin-RetCOR TR-FRET, 1536-well | inhibition of corepressor binding, % at 4.78 µM | hit rate 0.12% among 320,000;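 active means percent inhibition above the cutoff of mean plus 3 SD of all tested compounds, set per screening campaign, cut at about 20% in these data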;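 further: 0% = DMSO wells and 100% = biotin wells as full block of FRET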
Target sequence (Q9Y5X4 whole entry, looked up): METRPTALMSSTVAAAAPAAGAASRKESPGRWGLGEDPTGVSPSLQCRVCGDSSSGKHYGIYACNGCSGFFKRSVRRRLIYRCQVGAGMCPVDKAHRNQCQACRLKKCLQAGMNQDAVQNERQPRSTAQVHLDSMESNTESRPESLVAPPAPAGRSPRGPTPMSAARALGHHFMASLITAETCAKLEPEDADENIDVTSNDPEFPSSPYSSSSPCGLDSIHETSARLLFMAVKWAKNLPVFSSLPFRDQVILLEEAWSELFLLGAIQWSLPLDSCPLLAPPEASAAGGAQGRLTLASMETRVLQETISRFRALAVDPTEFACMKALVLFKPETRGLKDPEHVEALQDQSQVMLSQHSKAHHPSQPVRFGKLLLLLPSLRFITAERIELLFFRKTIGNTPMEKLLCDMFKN
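Test system: GST-NR2E3 and biotin-RetCOR proteins | Quantity: 1.35 nM GST-tagged NR2E3 final | Medium: Tris pH 7.5 | Also added: 7 nM biotin-RetCOR | Dosing: Compound at 4.8 µM, single dose | Timing: 5 h at 4 °C | Detection: Time-resolved FRET | Read-out basis: Percent inhibition | Benchmarks: Biotin wells as high control, 0.6% DMSO wells as low control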
FGF22 binding: shifts melting point of recombinant human FGF22 | recombinant FGF22 thermal shift, SYPRO orange fluorescence; percent of sucrose octasulfate shift, DMSO zero | activity (Tm shift, normalised), % at 9.99 µM | hit rate 1.5% among 340,000 | AID 651658;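 active means mean Tm shift, scaled 0 neutral to 100 positive control, at about 1.3% or above, every replicate too, limit read from the data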
Target sequence (Q9HCT0 whole entry, looked up): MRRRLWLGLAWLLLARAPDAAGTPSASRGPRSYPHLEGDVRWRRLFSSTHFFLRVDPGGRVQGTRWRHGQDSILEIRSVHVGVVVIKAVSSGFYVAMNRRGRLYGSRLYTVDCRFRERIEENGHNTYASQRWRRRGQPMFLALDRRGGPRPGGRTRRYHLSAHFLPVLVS
NR2E3 ag-2: agonists of human NR2E3 nuclear receptor. hit rate 0.35% among 360,000. CHO-S Gal4-NCOR/VP16-NR2E3 two-hybrid, luciferase. Q9Y5X4. inhibition of corepressor binding, % at 3.98 µM;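 active means inhibition above the mean of all tested compounds plus 3 SD, cut at about 70% in these data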;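 further: 0% = DMSO with NR2E3 transfected cells and 100% = cells lacking NR2E3 construct; higher means lower luciferase signal from less NR2E3 corepressor binding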
697 NFkB inh: inhibitors of the PMA/ionomycin-induced NF-kB reporter in 697 B cells | 697 B-cell NF-kB luciferase reporter, 16 h | inhibition, % at 4 µM | hit rate 0.33% among 330,000 | AID 435022; in the data active means inhibition above about 35%
An asterisk follows results filed as active; nt = not tested or not shown; [ ] = dose if it differs, or a comment.

SMILES	Jurkat NFkB inh	miR122 inh	NR2E3 ag-1	FGF22 binding	NR2E3 ag-2	697 NFkB inh
O=C(CN(C(=O)c1csnn1)c1cccc(F)c1)NCc1ccc2c(c1)OCO2	3	-5	5	43*	-12	7
Cc1ccc(NC(=O)COc2ccc(Br)cc2CO)cc1	-32	284*	4	nt	-32	-40
C[C@@H]1CN([C@H](C)CO)C(=O)c2cccc(NC(=O)C3CCCCC3)c2O[C@@H]1CN(C)C(=O)Nc1ccc(C(F)(F)F)cc1	nt	-9[16.7 µM]	nt	0	nt	nt
O=C1CNC(=S)N1Cc1ccccc1	0	nt	-1	43*	6	3
COc1cc(C(=O)O/N=C2\C=CC(=O)C=C2C)cc(OC)c1OC	7	nt	-1	43*	19	4
COc1ccc(-c2ccc(SCC(=O)Nc3cccc(C(C)=O)c3)nn2)cc1OC	-25	1	0	43*	-16	3
CCOC(=O)N1CCN(C(=O)C(=O)NNC(=O)COc2ccc(Cl)cc2)CC1	13	nt	1	44*	-32	13
N#CC(=C(O)CN1CCN(c2ccccc2F)CC1)c1nc(-c2ccc(Cl)cc2)cs1	nt	nt	nt	0	29	nt
CCc1ccc([C@@H]2CC=C(C(=O)O)[C@H](c3ccc(C)cc3)N2S(=O)(=O)c2ccc(C)cc2)cc1	-1	-1	nt	-1	46	5
CCS(=O)(=O)N1Cc2ccccc2CC1C(=O)NC(C)C12CC3CC(CC(C3)C1)C2 (stereo not given)	7	-9	-3	nt	-25	13
O=C(OCc1cc([N+](=O)[O-])cc2c1OCOC2)c1ccccn1	-3	nt	3	43*	-1	10
CCOc1ccc(S(=O)(=O)NCCN2CCOCC2)c2ccccc12	-16	108*	0	nt	-5	3
CN(Cc1ccccc1)S(=O)(=O)c1ccc(NC(=S)NC(=O)C(C)(C)C)cc1	-6	5	-2	0	-12	-9
COc1cc(CC(NC(C)=O)C(=O)NC2CCN(C(=O)c3cc(OC)c(OC)c(OC)c3)CC2)cc(OC)c1 (stereo not given)	6	5	-5	43*	-29	18
COc1ccc(CN(C)C[C@H]2Oc3ccc(NC(=O)Cc4cn(C)c5ccccc45)cc3C(=O)N([C@H](C)CO)C[C@H]2C)cc1	nt	-1[16.7 µM]	nt	0	nt	nt
O=C(c1ccccc1F)N1CC[C@@H]2[C@@H](CO)Nc3ccc(-c4cccc(F)c4)cc3[C@@H]21	nt	104*[16.7 µM]	nt	nt	nt	nt
C[C@@H]1CN([C@H](C)CO)C(=O)c2cccc(NS(=O)(=O)c3ccccc3)c2O[C@H]1CN(C)Cc1ccncc1	nt	0[16.7 µM]	nt	0	nt	nt
C[C@@H]1CN([C@@H](C)CO)C(=O)c2cc(NC(=O)NC3CCCCC3)ccc2O[C@H]1CN(C)S(=O)(=O)c1ccc(Cl)cc1	nt	-9[16.7 µM]	nt	0	nt	nt
COc1ccc(C(=O)NNC(=O)CCC(=O)Nc2ccc(C)cc2C)cc1	14	-6	3	0	15	3
CO[C@@H]1CN(C)C(=O)c2cc(NS(C)(=O)=O)ccc2OC[C@H](C)N(C(=O)C2CCCCC2)C[C@H]1C	nt	3[16.7 µM]	nt	0	nt	nt
Cc1ccc(/C=N/NC(=O)CNC(=O)c2ccc(C)c([N+](=O)[O-])c2)o1	1	nt	1	0	-14	5
C[C@@H]1CN([C@@H](C)CO)C(=O)Cc2cc(NC(=O)c3ccncc3)ccc2O[C@@H]1CN(C)CC1CC1	nt	12[16.7 µM]	nt	0	nt	nt
CCn1c(C)nc2cc(C(=O)OC)ccc21	-27	nt	3	43*	-3	2
Cc1cc(CNC(=O)c2cc(COc3c(F)cccc3F)on2)nn1C	-5	nt	-3	44*	-6	2
Cc1ccc(Nc2nc(C(=O)NCc3ccco3)cs2)cc1	-13	162*	-4	nt	-7	-25
SMILES	Jurkat NFkB inh	miR122 inh	NR2E3 ag-1	FGF22 binding	NR2E3 ag-2	697 NFkB inh
CN(Cc1ccccc1)S(=O)(=O)c1ccc(NC(=S)NC(=O)C2CCCCC2)cc1	18	125*	0	0	15	-16
COC(=O)[C@]1(Cc2ccccc2)N[C@H](CN(C)C(=O)c2ccc(F)cc2)[C@@H]2C(=O)N(C)C(=O)[C@@H]21	-19	nt	nt	43*	29	7
COc1ccc(CCNC(=O)CSc2nc3sc(C(=O)O)c(C)c3c(=O)[nH]2)cc1OC	11	nt	6	0	-27	6
COC(=O)CSc1nccc(C)n1	1	nt	1	44*	-6	9
CC(C)(C)c1[nH]nc2c1C(c1ccsc1)C(C#N)=C(N)O2 (stereo not given)	-4	nt	-1	43*	11	9
OCCC1CN(Cc2cnn(-c3ccccc3Cl)c2)CCN1Cc1ccsc1 (stereo not given)	-29	nt	-3	49*	5	-10
C[C@H]1CN([C@@H](C)CO)S(=O)(=O)c2ccc(C#CC(C)(C)O)cc2O[C@H]1CN(C)Cc1ccc(-c2ccccc2)cc1	nt	-14[16.7 µM]	nt	0	nt	nt
O=C(O)COc1ccccc1/C=N/NC(=O)CSc1nc2ccccc2n1Cc1ccc(Cl)cc1	1	-2	2	1.4*	-12	13
O=C(Nc1cccc(Cl)c1)N1C[C@H]2[C@@H](c3ccccc31)[C@@H](CO)N2Cc1cccnc1	nt	-2[16.7 µM]	nt	0	nt	nt
COC1CCN(C(=O)CC2C(=O)NCCN2CC2CCCCC2)CC1 (stereo not given)	19	nt	-1	43*	-3	9
COc1cccc(S(=O)(=O)Nc2ccc3c(c2)[C@H]2C[C@@H](CC(=O)N4CCCCC4)O[C@H](CO)[C@H]2O3)c1	nt	5[16.7 µM]	nt	0	nt	nt
CC=Cc1ccc2n(c1=O)C[C@H]1[C@H](CO)[C@@H](C(=O)NCc3ccccc3)[C@@H]2N1CC (mixture of isomers)	nt	-1[16.7 µM]	nt	1.4*	nt	nt
C[C@H](CO)N1C[C@H](C)[C@H](CN(C)S(=O)(=O)c2ccc(Cl)cc2)Oc2c(NC(=O)CCCCCC(=O)Nc3ccccc3N)cccc2C1=O	nt	36[16.7 µM]	nt	0	nt	nt
OC[C@H]1[C@@H](c2ccc(/C=C/c3ccccc3)cc2)[C@@H]2CN(Cc3ccncc3)CCCCN12	nt	-2[16.7 µM]	nt	0	nt	nt
COc1ccc(C(=O)Nc2nc(CC(=O)NCCc3cccc(OC)c3)cs2)cc1	-11	nt	-2	0	-32	-22
CCN1CCN(c2ccc(S(=O)(=O)N3CCCCC3)cc2NC(=O)/C=C/c2ccc(F)cc2)CC1	2	nt	0	0	-3	-3
C[C@H](NC(=O)c1nc[nH]c1C(=O)NC(c1ccccc1)c1ccccc1)C(=O)OCc1ccccc1	4	-2	2	0	-5	4
O=c1ccc2cc(S(=O)(=O)N3CCN(c4ccccc4F)CC3)ccc2o1	9	-4	4	0	-6	2
Cc1cccc(NC(=O)CCC2CCN(C(=O)c3ccc(C)s3)CC2)c1	2	nt	-3	0	-11	10
CC(=O)NC(C)c1cc(Cl)c2cccnc2c1O (stereo not given)	-3	-23	7	45*	-21	-3
Cc1[nH]c2ccccc2c1/C=N/Nc1ccccc1[N+](=O)[O-]	-32	nt	1	1.9*	-45	-11
O=C(C[C@@H]1C=C[C@@H](NC(=O)Nc2ccc3c(c2)OCO3)[C@@H](CO)O1)NCc1ccc(Cl)cc1	nt	nt	nt	0	nt	nt
COCC(=O)Nc1ccc(S(=O)(=O)NCCc2ccccc2)cc1	0	118*	-1	nt	17	9
